From PubChem BioAssay
Rows were chosen to be rich in hits. Some 12% of all compounds tested hit in one or more screens of this group.
Autophagy mod: autophagy modulators in MEF cells, primary screen, imaging, high-content, MEF GFP-LC3. MEF GFP-LC3 puncta imaging; test concentration mostly 10 µM. calls only at 10 µM (by protocol). 190,000 compounds, 0.98% hits;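 active means percentage of spot-positive cells more than 3 SD above its plate mean, without a fluorescence outlier flag or 80% toxicity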;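 further: spot-positive cell cutoff set from DMSO-treated cells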
MT stabilize HCS: microtubule stabilizers in HeLa cells, primary screen, imaging, high-content imaging. AID 2205, 2009. HeLa tubulin immunostaining HCS, 24 h; share of cells brighter than vehicle mean+2SD. % tubulin-high responders, % at 10 µM. 200,000 compounds, 0.83% hits;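 active means plate Z-score above 3 for both tubulin-high and condensed-nucleus cell shares, with cell loss under 80%, at 10 µM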;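 further: anti alpha tubulin signal scored within the nucleus-defined area of each cell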
bCat nuc transl: modulators of beta-catenin nuclear translocation, primary screen, imaging, HeLa cells, immunofluorescence, high-content; 190,000 compounds, 0.3% hits; nuclear translocation activity, % at 5 µM;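 active means nuclear translocation activity above 50% at 5 µM, with a well cell count of 50 or more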;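 further: per-cell ratio of nuclear to cytoplasmic median beta-catenin stain intensity; plate controls were DMSO negative control for no effect and GSK-3 inhibitor IX positive control for full effect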
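Signal – beta-catenin immunofluorescence imaging with DAPI · Test system – human HeLa cell line · Dosing – 5 µM primary single dose, 0.1% DMSO, 0.02–20 µM confirmation series · Measure – % activation, nuclear-to-cytoplasmic median beta-catenin signal ratio per cell · Incubation – 24 h compound exposure at 37°C, 5% CO2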
L major viab: Leishmania major promastigote growth inhibition, primary screen; Leishmania major promastigotes, resazurin fluorescence viability; AID 1063, 2008; 200,000 compounds, 9% hits; inhibition, % at 10 µM; in the data active means inhibition above about 50%;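 further: promastigotes grown with compound for 44 hours at 28 °C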
Dynein cargo inh: inhibitors of GR-EGFP nuclear translocation, primary screen, dynein cargo transport inhibitor project, imaging, high-content, 3617.4 mouse cells; AID 1381, 2008; test concentration mostly 20 µM; stimulated with dexamethasone, 1 µM; hits give low values; 220,000 compounds, 0.47% hits; z-score, hits read low;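 active means plate z-score of nuclear minus cytoplasmic receptor signal below a set negative limit, without overly bright fluorescence or cell loss, cut at about -3.5 in these data, passing the limit was not always enough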;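 further: z-score of nuclear minus cytoplasmic ring GR-EGFP intensity difference per well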
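Buffer or medium – tet-free medium with charcoal-stripped serum · Signal – automated 10x imaging of fixed Hoechst-stained cells · Also added – dexamethasone agonist, 1.0 µM final, for 30 min · Incubation – induction 48 h, compound 1 h, agonist 30 min · Read-out – GR-EGFP nuclear translocation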
CHOP inh: inhibitors of CHOP promoter induction, primary screen, cell-based, unfolded protein response, luciferase reporter; CHO-K1 CHOP-promoter luciferase, tunicamycin-induced, 15-18 h; inhibition, % at 10 µM; 220,000 compounds, 3.8% hits;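 active means compounds that reduced the stress-induced luciferase reporter signal by more than about 70% of percent inhibition, limit read from the data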;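 further: 0% = tunicamycin plus vehicle and 100% = wells without tunicamycin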
* marks the source's active call; other numbers are inactive results; i = inactive; / = no result shown; + = active, no number.

SMILES | Autophagy mod | MT stabilize HCS | bCat nuc transl | L major viab | Dynein cargo inh | CHOP inh
Cc1ccc(S(=O)(=O)N2CCC(C(=O)NNC(=O)c3ccncc3)CC2)cc1 | i | 6 | 1 | 3 | -0.38 | 9
CCc1ccccc1NC(=S)N(Cc1cccc(C)c1)c1cccnc1 | i | 4 | -1 | 22 | 1.2 | 12
Fc1ccc(C2C3=C(Nc4ncnn42)c2ccccc2OC3c2ccncc2)cc1 (centres undefined) | i | 1 | / | 18 | -0.25 | 16
O=C(NC1CCC(O)CC1)c1ccc(-c2ccc([N+](=O)[O-])cc2)o1 (centres undefined) | / | / | 1 | / | -0.56 | -7
COc1cccc(-c2nc(N3CCC(C)CC3)c3ccccc3n2)c1O | i | 2 | 1 | 30 | 0.87 | 59
COc1cccc2cc(-c3nc4ccccc4o3)c(=O)oc12 | i | 2 | / | 58* | -0.24 | -11
COc1cc(C(=O)NCCC(C)C)ccc1OCc1ccc(Cl)cc1Cl | i | 3 | / | 97* | 0.13 | 56
O=C(Nc1cc(Cl)ccc1Cl)C1CC(=O)N(c2ccc(Br)cc2)C1 (centres undefined) | i | 2 | -2 | -8 | -0.0018 | 70*
COc1cccc(/C=C/C(=O)N2CCN(c3n[nH]c(=O)[nH]c3=O)CC2)c1OC | i | 2 | -1 | 2 | 0.98 | -4
COc1ccc(OC)c(-c2csc(NC(=O)Cn3[nH]c(=O)c4ccccc4c3=O)n2)c1 | i | 5 | 4 | 4 | 0.46 | -37
CC(C)CNS(=O)(=O)c1ccc(CCC(=O)Nc2cc(Cl)ccc2Oc2ccccc2)cc1 | i | 1 | 3 | 19 | 0.022 | 45
Cn1c(C(=O)N2CCN(c3ccc(Cl)cc3)CC2)cc2c(=O)[nH]c3ccccc3c21 | i | 4 | 1 | 12 | 0.7 | 10
CCCNC(=O)Cn1nc([N+](=O)[O-])c([N+](=O)[O-])c1C | i | 3 | 6 | 24 | -0.54 | 19
CC(=O)c1ccc(-n2nnnc2SCC(=O)Nc2sc(C)c(C)c2C#N)cc1 | i | 6 | 1 | -5 | -1.1 | 81*
O=C(O)c1cc2ccccc2cc1Nc1ccccc1 | / | / | 0 | / | 0.78 | 9
COc1ccc(OC)c(C(=O)CSc2nc3ccccc3n2CC(=O)NC(C)(C)C)c1 | i | 2 | / | 61* | 0.11 | 56
COc1ccc2[nH]c(=O)c(C(c3nnnn3C3CCCC3)N(C)C3CCCCC3)cc2c1 (centres undefined) | i | 4 | -6 | 53* | -0.12 | 75*
CCCc1cc(C(=O)N/N=C/c2ccc(CC)s2)c2ccccc2n1 | i | 34* | / | 8 | -0.76 | 42
Cc1nn(-c2ccccc2)c(C)c1NC(=O)c1cccs1 | i | 41* | / | 3 | -0.38 | -1
O=Cc1cc2ccccc2nc1SCc1ccc(Cl)c(Cl)c1 | i | 18* | 3 | 95* | 0.11 | -8
CC(C)(C)OC(=O)CNC(=O)c1[nH]cnc1C(=O)N[C@@H](Cc1ccccc1)C(=O)OC(C)(C)C | / | / | -1 | / | -0.76 | 90*
Cc1cccc(C)c1OC(=O)CSc1nnc(-c2ccccc2O)o1 | i | 2 | 0 | 0 | -0.49 | 92*
c1ccc2c(c1)oc1c(NCCCN3CCOCC3)ncnc12 | i | 2 | -4 | 96* | 0.64 | 2
Cc1ccc(-c2nc3ncccc3o2)cc1NC(=O)c1ccco1 | i | 3 | / | 99* | 0.44 | /
CC(=O)NS(=O)(=O)c1ccc(NC(=O)CSc2ccc(C)cc2)cc1 | i | 4 | 0 | -7 | -0.04 | -8
SMILES | Autophagy mod | MT stabilize HCS | bCat nuc transl | L major viab | Dynein cargo inh | CHOP inh
CCC(=O)Nc1ccc2nc(C3CC3)n(Cc3ccccc3)c(=O)c2c1 | i | 1 | -3 | 0 | -0.52 | 14
COc1ccc(NC(=O)CCC(=O)N/N=C/c2ccc([N+](=O)[O-])s2)cc1 | i | 9 | 0 | 100* | 2.4 | -65
CCCCCCCc1ccc(-c2ccc(O)cc2)nc1 | i | / | 2 | -1 | 0.15 | 96*
CC1CC(C)(C)OC(C[N+]2(C)CCCCC2)O1 (centres undefined) | / | / | 1 | / | -0.38 | 15
Cc1c(C(=O)OC(C)C)sc(N)c1C(=O)OC(C)C | i | 3 | 0 | -1 | -0.21 | 82*
COC(=O)CN1C(=S)N(c2ccc(F)cc2)C(=O)C1CC(=O)Nc1ccc(F)cc1 (centres undefined) | / | / | 0 | / | 3.3 | -3
O=C(C=C1CCN(c2ncc(C(F)(F)F)cc2Cl)CC1)NNC(=O)Nc1ccc(Cl)cc1 | i | 2 | 0 | -4 | 0.17 | 53
